Measured values published in ChEMBL document CHEMBL4680156, “Discovery of novel pyrido-pyrrolidine hybrid compounds as alpha-glucosidase inhibitors and alternative agent for control of type 1 diabetes” (Eur J Med Chem, 2020).
The source made the active and inactive calls. The calls are words filed in the database; no cut-off is given here.

Assays:
[1] = Stability in rat liver microsomes assessed as CYP450-mediated drug degradation by measuring proportion of compound metabolised at 1 uM up to 60 mins in presence of NADPH by LC-MS/MS analysis; assay type: ADME; details: read-out: Drug degradation
How it was run: (§1)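 Liver microsomes (1.0 mg protein/mL) were incubated with compound at 1 μM; reactions were started with 1 mM NADPH. No-NADPH incubations (0 and 60 min) served as stability controls. Reactions were stopped at 0, 5, 15, 30 and 60 min with ice-cold acetonitrile containing internal standard, then centrifuged. Parent loss was tracked by LC-MS/MS.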

[2] = Protein binding in human plasma assessed as unbound fraction at 10 uM after 6 hrs by LC-MS/MS analysis; assay type: ADME, cell-free
How it was run: (§2)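 Equilibrium dialysis: plasma with compound at 10 μM final on one side, 100 mM sodium phosphate pH 7.4 on the other. Equilibrated at 37 ± 1 °C for 6 h with shaking at 500 rpm. Both sides were sampled, proteins precipitated with organic solvent, and supernatants analysed by LC-MS/MS.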

[3] = Clearance in mouse; assay type: ADME, organism-based; details: in vivo
Saccharomyces cerevisiae [4] = assay: Binding affinity to Saccharomyces cerevisiae alpha-glucosidase assessed as protein with alpha-helical structure at 0.32 ug/ml by CD spectroscopic method (reference value: 5.3%); details: dose 0.32 µg/ml
How it was run: (§3)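 Compound was added at different concentrations to yeast α-glucosidase (30 U/ml). CD spectra were taken with 3 accumulations (negative bands at 209 and 222 nm). α-Helix and β-sheet content were estimated with secondary-structure estimation software.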

[5] = Half life in rat liver microsomes at 1 uM up to 60 mins in presence of NADPH by LC-MS/MS analysis; assay type: ADME, Microsome; how it was run: as §1
[6] = Competitive inhibition of Saccharomyces cerevisiae alpha-glucosidase using PNPG as substrate incubated for 10 mins by Lineweaver-Burk plot analysis
How it was run: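 Yeast α-glucosidase kinetics used pNPG at 1, 2, 3, 4 and 5 mM without inhibitor or with inhibitor at 2 and 10 μM, at 37 °C. Absorbance read at 420 nm. Mode of inhibition came from Km/Vmax changes on Lineweaver–Burk double-reciprocal plots; Ki derived […].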

[7] = Octanol/aqueous buffer distribution coefficient, log D of compound after 1 hr by HPLC-UV analysis; assay type: physicochemical
How it was run: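 Compound was added to octanol and vortexed, then buffer was added. The mixture was shaken 1 h at room temperature, allowed to equilibrate 20 min and centrifuged at 4000 g for 30 min. Octanol and buffer layers were each quantified by HPLC-UV.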

BRIN-BD11 = assay: Induction of rat BRIN-BD11 cell proliferation at 1 uM after 24 hrs by MTT assay; assay type: functional
How it was run: (§4)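 BRIN-BD11 rat β-cells were seeded at 10^4 cells/well in RPMI and left overnight. They were exposed 24 h to compound at 100, 30, 10, 3, 1, 0.3 and 0.1 μM. MTT (5 mg/ml stock) was added for 90 min at 37 °C, formazan dissolved in DMSO, and absorbance read at 560 nm.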

Cytochrome P450 = Cytochrome P450 (Homo sapiens, UniProt P04798+P05177+P05181+P08684+P10632+P10635+P11509+P11712+P13584+P20813+P20815+P20853+P24462+P24903+P33260+P33261+P51589+P78329+P98187+Q02928+Q08477+Q16678+Q16696+Q5TCH4+Q6VVX0+Q7Z449+Q8TAV3+Q96SQ9+Q9HB55); assay: Stability in human liver microsomes assessed as CYP450-mediated drug degradation by measuring proportion of compound metabolised at 1 uM up to 60 mins in presence of NADPH by LC-MS/MS analysis; assay type: ADME; details: read-out: Drug degradation; how it was run: as §1
Saccharomyces cerevisiae [8] = assay: Binding affinity to Saccharomyces cerevisiae alpha-glucosidase assessed as protein with beta-sheet structure at 0.32 ug/ml by CD spectroscopic method (reference value: 68%); details: dose 0.32 µg/ml; how it was run: as §3
Rattus norvegicus = assay: Antidiabetic activity against STZ-induced type 1 diabetic Sprague-Dawley rat model assessed as decrease in fasting blood glucose level at 60 mg/kg, po administered once daily for 28 days; assay type: functional, organism-based; details: time 28.0 day
How it was run: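 Male Sprague-Dawley rats (250–320 g, 8–10 weeks) were given STZ 70 mg/kg ip once in 0.1 mmol/L citrate buffer, pH 4.5. Rats with random glucose >125 mg/dl at 4 days were counted diabetic. Dosing was 60 mg/kg in 0.5% saline by gavage once daily for 4 weeks, n=6 per group. After a 6 h fast, tail blood glucose was read by glucometer. Data are mean ± SD; 2-way ANOVA.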

[9] = Cytotoxicity against rat BRIN-BD11 cells assessed as reduction in cell viability at >=10 uM after 24 hrs by MTT assay; assay type: cell-based; details: brin-bd11, 24 h; how it was run: as §4
[10] = target: T1, Tissue alpha-L-fucosidase (Bos taurus, UniProt Q2KIM0); assay: Inhibition of bovine kidney alpha-fucosidase using […] as substrate incubated for 10 mins by spectrophotometric method
T1 sequence (Q2KIM0 whole entry): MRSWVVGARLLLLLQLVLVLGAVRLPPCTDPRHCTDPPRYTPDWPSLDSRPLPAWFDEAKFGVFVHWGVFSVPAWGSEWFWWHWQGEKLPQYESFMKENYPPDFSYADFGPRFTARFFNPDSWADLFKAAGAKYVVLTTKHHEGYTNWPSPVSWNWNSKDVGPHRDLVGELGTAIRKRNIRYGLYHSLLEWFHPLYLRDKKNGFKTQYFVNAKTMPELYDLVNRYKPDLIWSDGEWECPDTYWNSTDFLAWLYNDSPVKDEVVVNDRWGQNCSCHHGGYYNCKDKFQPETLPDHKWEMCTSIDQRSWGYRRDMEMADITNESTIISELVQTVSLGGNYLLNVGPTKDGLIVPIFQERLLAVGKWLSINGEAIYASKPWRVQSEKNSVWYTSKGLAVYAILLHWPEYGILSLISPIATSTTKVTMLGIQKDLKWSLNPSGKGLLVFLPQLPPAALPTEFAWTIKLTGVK

[11] = Intrinsic clearance in human liver microsomes at 1 uM up to 60 mins in presence of NADPH by LC-MS/MS analysis; assay type: ADME, Microsome; details: 1 h; how it was run: as §1
[12] = Toxicity in STZ-treated diabetic Sprague-Dawley rat model assessed as decrease in body weight at 60 mg/kg, po administered once daily for 28 days; assay type: organism-based; details: in vivo, 672 h, time 28 day
How it was run: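 Male Sprague-Dawley rats (250–320 g, 8–10 weeks) were made diabetic with a single STZ dose (70 mg/kg ip in 0.1 mmol/L citrate buffer, pH 4.5). Random glucose above 125 mg/dl defined diabetes. Dosing was 60 mg/kg in 0.5% saline by gastric gavage once daily for 4 weeks, n=6 per group, with vehicle controls. Body weight was recorded before and after treatment; mean ± SD, 2-way ANOVA.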

Saccharomyces cerevisiae [13] = assay: Potency index, ratio of acarbose IC50 to test compound IC50 for inhibition of Saccharomyces cerevisiae alpha-glucosidase using PNPG as substrate incubated for 10 mins by spectrophotometric method
[14] = Protein binding in mouse plasma assessed as bound fraction at 10 uM after 6 hrs by LC-MS/MS analysis; assay type: ADME, cell-free; details: read-out: PPB (converted); how it was run: as §2
[15] = Drug recovery in rat plasma at 10 uM after 6 hrs by LC-MS/MS analysis; assay type: ADME, cell-free; details: read-out: Drug recovery; how it was run: as §2
[16] = Protein binding in rat plasma assessed as bound fraction at 10 uM after 6 hrs by LC-MS/MS analysis; assay type: ADME, cell-free; details: read-out: PPB (converted); how it was run: as §2

Compound `CCOC(=O)c1ccc(-n2c(/C=C3\OC(=O)c4c3cc(C)[nH]c4=O)ccc2CO)cc1` has a metabolised at 1 h, 1 µM [1] of 95.2%, a fraction unbound at 6 h, 10 µM [2] of 0.107 and a clearance [3] of 60.3 mL/min/kg. It also gave an Activity (Saccharomyces cerevisiae [4]) of 5.2%, a half-life at 1 µM [5] of 15 min and a Ki [6] of 29.9 µM. The logD at 1 h [7] was 2.4, the Activity (BRIN-BD11) was “Active” and the metabolised at 1 h, 1 µM (Cytochrome P450) was 96.3%. For the same compound, the Activity (Saccharomyces cerevisiae [8]) was 63%, the Activity (Rattus norvegicus) was “Active” and the Activity [9] was “Toxic”. For the same compound, the IC50 [10] was 30.4 µM, the CLint [11] was 54.8 µL/min/mg and the Activity [12] was “Non-Toxic”. For the same compound, the Ratio IC50 (Saccharomyces cerevisiae [13]) was 4, the fraction unbound at 6 h, 10 µM [14] was 0.0899 and the remaining at 6 h, 10 µM [15] was 1.95%. It also gave a fraction unbound at 6 h, 10 µM [16] of 0.0156.
